Series [1] deals with Hepatitis C virus. The experiment in a line: Antiviral activity against HCV genotype 1b infected in human HuH7 cells assessed as cytoprotection after 24 hrs. The class given is functional, organism-based, Hepacivirus hominis. Conditions: Huh-7, 24 h; call rule not given here.
The nature of series [2]: Cytotoxicity against human HuH7 cells after 24 hrs by MTS assay. The class given is cell-based, Huh-7. Background: Formazan colour is commonly taken as a measure of viable cells.
Series [3] relates to Hepatitis C virus. The experiment in a line: Inhibition of HCV genotype 1b NS5B after 90 mins. The note with it: 1.5 h. Also on record: species or system Hepatitis C virus subtype 1b.
The test system of another series is adenosine deaminase. The experiment in a line: Stability of the compound assessed as compound remaining at 10 uM after 60 mins in presence of bovine adenosine deaminase. It counts as ADME. The note with it: cattle, read-out: Stability. The procedure, abridged:
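Nucleosides (10 µM) were incubated at 37 °C with 0.0125 U/mL bovine adenosine deaminase in 0.01 M potassium phosphate pH 6.0 and sampled over 1 h. Reactions were quenched with ice-cold methanol containing 0.2% formic acid. Nucleoside was quantified by LC with triple-quadrupole MS in positive-ion MRM mode, and percent remaining taken at 60 min. Values are the mean of 2 independent experiments in duplicate.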

Series [4] is described as follows: Plasma clearance in beagle dog at 0.5 mg/kg, iv after 24 hrs by LC-MS/MS analysis. Also on record: dose 0.5 mg/kg, route intravenous. The class given is ADME, organism-based, Canis lupus familiaris. The procedure, abridged:
(§1)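 Groups of 3 non-naive male beagle dogs received one dose as a solution in 5/5/5/85 ethanol/[…]/polyethylene glycol/50 mM aqueous citrate buffer (pH 3.3). Dosing was either 0.5 mg/kg by IV infusion or 1 mg/kg orally. EDTA-K3 plasma was sampled over 24 h, precipitated with acetonitrile (60% final), dried, reconstituted in 20% acetonitrile, and analysed by LC/MS/MS in positive-ion MRM mode.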

The nature of series [5]: Volume of distribution in beagle dog at 0.5 mg/kg, iv after 24 hrs by LC-MS/MS analysis. It counts as ADME, organism-based, Canis lupus familiaris. Also on record: dose 0.5 mg/kg, route intravenous. Conditions: in vivo. The gist of the method:
as §1

The nature of series [6]: Elimination half life in beagle dog plasma at 0.5 mg/kg, iv after 24 hrs by LC-MS/MS analysis. Also on record: dose 0.5 mg/kg, route intravenous. It counts as ADME, organism-based, Canis lupus familiaris. The procedure, abridged: as §1
A short description of series [7]: Oral bioavailability in beagle dog at 1 mg/kg. It counts as ADME, organism-based, Canis lupus familiaris. Conditions: in vivo. The procedure, abridged:
as §1

The next series deals with Hepatocyte. The experiment in a line: Prodrug activation in primary human hepatocytes assessed as compound triphosphate form at 10 uM after 1 hr. It counts as cell-based. The gist of the method:
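Primary human hepatocytes from two donors were grown confluent (0.88×10^6 cells/well) in Williams E medium with supplement. Cells were exposed to compound (10 µM) for 1 h, then drug-free medium for 23 h, and sampled during and after exposure. Cells were extracted in 70% methanol, dried, and resuspended in 1 mM ammonium phosphate pH 8.5. Triphosphate was quantified by LC/MS/MS. Two independent experiments were run in duplicate.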

Series [8] deals with Syrian golden hamster. The experiment in a line: Prodrug activation in Golden Syrian hamster liver assessed as compound triphosphate form at 10 mg/kg, po […]. It counts as organism-based, Mesocricetus auratus. Conditions: in vivo. Also on record: dose 10 mg/kg, route oral. The gist of the method:
(§2)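 Groups of 12 Golden Syrian hamsters or Sprague–Dawley rats were dosed orally with nucleoside in water. Doses were 20 or 10 mg/kg in hamsters and 2 or 5 mg/kg in rats. Livers were harvested under isoflurane at 1, 4, 8 and 12 h and snap-frozen. Homogenate supernatant was dried, reconstituted in 1 mM ammonium phosphate pH 7.0, and triphosphate measured by LC/MS/MS, with endogenous ATP checked for stability. Values are mean±SD from 3 livers per time point.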

Series [9] concerns Rattus norvegicus. The experiment in a line: Prodrug activation in Sprague-Dawley rat liver assessed as compound triphosphate form at 5 mg/kg, po after […]. Conditions: in vivo. Also on record: dose 5 mg/kg, route oral. It counts as organism-based. The gist of the method:
as §2

A short description of series [10]: Oral bioavailability in Sprague-Dawley rat. It counts as ADME, organism-based. Conditions: in vivo.
The test system of a further series is Huh-7. The experiment in a line: Prodrug activation in human HuH7 cells assessed as compound triphosphate form at 10 uM after 24 hrs. Conditions: huh-7, 24 h.
The nature of series [11]: Plasma clearance in rat. The class given is ADME, organism-based.
The subject of series [12] is Syrian golden hamster. The experiment in a line: Prodrug activation in Golden Syrian hamster liver assessed as compound triphosphate form at 20 mg/kg, po after 4 to 24 hrs. It counts as organism-based, Mesocricetus auratus. Also on record: dose 20 mg/kg, route oral. The note with it: in vivo.
In series [13] the test system is Rattus norvegicus. The experiment in a line: Prodrug activation in Sprague-Dawley rat liver assessed as compound triphosphate form at 2 mg/kg, po after 4 to 24 hrs. The class given is organism-based. On the set-up: dose 2 mg/kg, route oral. The note with it: in vivo.

The values below come from ChEMBL document CHEMBL2029282, “Synthesis and characterization of 2'-C-Me branched C-nucleosides as HCV polymerase inhibitors” (Bioorg Med Chem Lett, 2012).

For orientation: EC50 means the concentration needed to bring the measured effect to its halfway point. In general, CC50 refers to the concentration that lowers cell viability or growth by half. A word on the IC50: it is the concentration needed to halve the response being measured. Lower therefore signals higher potency. As usually defined, the clearance is the rate of elimination divided by the concentration. High values mean a high capacity for elimination, low ones a low capacity for elimination. What is called Vd is the apparent volume that relates the amount in the body to the concentration in plasma or blood. For orientation: half-life means how long it takes for the measured level to halve. Read a high half-life as slow decline. Usually bioavailability stands for the share of a dose that reaches the circulation, judged against a reference dose that is usually intravenous. Higher therefore signals good availability.

Consider `C[C@@]1(O)[C@H](O)[C@@H](CO)O[C@H]1c1cnc2c(N)ncnn12`, for which, in the series with Hepatitis C virus [1], the EC50 stood at 1.28 µM. In series [2], this compound registered a CC50 at 24 h above 89 µM. In the series on Hepatitis C virus [3], this compound yielded an IC50 of 2.1 µM. Further, the remaining at 1 h, 10 µM in the series with adenosine deaminase is 55%.
As to `C[C@@]1(O)[C@H](O)[C@@H](CO)O[C@H]1c1ccc2c(N)ncnn12`, in the series with Hepatitis C virus [1], the EC50 was determined as 1.98 µM. Besides, the half-maximal cytotoxic concentration (CC50) at 24 h in series [2] was found to be 85 µM. This compound also yielded an IC50 in the series with Hepatitis C virus [3] of 0.31 µM. The remaining at 1 h, 10 µM in the series on adenosine deaminase came to 100%. The clearance in series [4] is 6.67 mL/min/kg. The compound also registered a Vd in [5] of 1.66 L/kg. In addition, in [6], the half-life is above 7 h. For the same compound, the bioavailability in series [7] amounted to 70%; in series [10], 50%. The Drug metabolism result in the series with Hepatocyte is reported as “Active”; with Syrian golden hamster [8], “Active”; in the series with Rattus norvegicus [9] it was “Active”; in the series with Huh-7, “Not Active”.
With `C[C@@]1(O)[C@H](O)[C@@H](CO)O[C@H]1c1cnc2c(=O)[nH]c(N)nn12`, the EC50 in the series with Hepatitis C virus [1] is above 89 µM. Besides, in [2], the CC50 at 24 h is above 89 µM. The same compound yielded an IC50 in the series with Hepatitis C virus [3] of 0.19 µM.
As for `C[C@@]1(O)[C@H](O)[C@@H](CO)O[C@H]1c1c[nH]c(N)nc1=O`, the EC50 in the series with Hepatitis C virus [1] is above 89 µM. The CC50 at 24 h in [2] is above 89 µM. Also, the IC50 in the series with Hepatitis C virus [3] came to 13.4 µM.
As for `C[C@@]1(O)[C@H](O)[C@@H](CO)O[C@H]1n1ccc(=O)[nH]c1=O`, in the series with Hepatitis C virus [1], the EC50 was determined as 15.2 µM. The CC50 at 24 h in series [2] was above 89 µM. The IC50 with Hepatitis C virus [3] was determined as 1.32 µM.
The corresponding values for `C[C@@]1(O)[C@H](O)[C@@H](CO)O[C@H]1c1c[nH]c(=O)[nH]c1=O` are above 89 µM, above 89 µM and 13.4 µM.
With `CC(C)(C)C(=O)SCCOP(=O)(OCCSC(=O)C(C)(C)C)OC[C@H]1O[C@@H](n2cnc3c(=O)[nH]c(N)nc32)[C@](C)(O)[C@@H]1O`, in the series with Hepatitis C virus [1], the EC50 stood at 0.05 µM.
On the same count and under the same terms, the value for `CC(C)(C)C(=O)SCCOP(=O)(OCCSC(=O)C(C)(C)C)OC[C@H]1O[C@@H](c2cnc3c(=O)[nH]c(N)nn23)[C@](C)(O)[C@@H]1O` was 9.54 µM.
With `C[C@@]1(O)[C@H](O)[C@@H](CO)O[C@H]1n1ccc(N)nc1=O`, in the series with Hepatitis C virus [1], the EC50 came to 4.07 µM. In addition, in series [2], the cytotoxic concentration (CC50) at 24 h was above 89 µM. The compound also came in with an IC50 in the series on Hepatitis C virus [3] of 0.73 µM.
Take `C[C@@]1(O)[C@H](O)[C@@H](CO)O[C@H]1n1cnc2c(N)ncnc21`: in the series with Hepatitis C virus [1], the EC50 is 0.35 µM. In addition, the midpoint of cytotoxicity in series [2], the CC50 at 24 h, lay at 66 µM. In the series on Hepatitis C virus [3], this compound yielded an IC50 of 6.83 µM. Moreover, the remaining at 1 h, 10 µM in the series on adenosine deaminase was found to be 94%. In series [11], this compound gave a clearance above 200 mL/min/kg.
In the case of `C[C@@]1(O)[C@H](O)[C@@H](CO)O[C@H]1n1cnc2c(=O)[nH]c(N)nc21` [2'-B-METHYL-GUANOSINE], in the series with Hepatitis C virus [1], the EC50 came to 3.25 µM. Besides, in [2], the CC50 at 24 h is above 89 µM. For the same compound, the midpoint of inhibition with Hepatitis C virus [3], the IC50, lay at 0.25 µM.
In the case of `C[C@@]1(O)[C@H](O)[C@@H](CO)O[C@H]1n1ccc2c(N)ncnc21` [BETA-2'-C-METHYL-7-DEAZA-ADENOSINE], the EC50 in the series with Hepatitis C virus [1] came to 0.08 µM. The compound further displayed a CC50 at 24 h in series [2] above 89 µM. This compound also had an IC50 in the series with Hepatitis C virus [3] of 0.3 µM. The remaining at 1 h, 10 µM in the series on adenosine deaminase turned out to be 98%. In addition, the Drug metabolism entry in the series on Syrian golden hamster [12] and with Rattus norvegicus [13] was “Active” each time.
